In ChEMBL document CHEMBL1137781, “Synthesis and preclinical evaluation of novel PET probes for P-glycoprotein function and expression” (J Med Chem, 2009):

Tests used:
Conditions in all cases: in vivo
[1] = tested on: Brain; experiment: Biodistribution in 50 mg/kg cyclosporin A pretreated Wistar rat brain at 27+/-2 MBq, iv after 25 mins; type: ADME, organism-based; parameters: dose 50 mg/kg, route intravenous
Method in brief: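 Male Wistar rats pretreated with saline or cyclosporin A (50 mg/kg, tail vein), then given the [11C] tracer via penile vein. Dynamic microPET with a whole-brain 3D ROI. SUV read from the time-activity curve at 25 min, assuming 1 g/mL tissue density. Mean ± SEM.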

[2] = tested on: Hippocampus; experiment: Biodistribution in Wistar rat hippocampus at 40+/-4 MBq, iv after 80 mins; type: ADME, organism-based
Method in brief: (§1)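 Male Wistar rats (12 h light/dark, chow ad libitum) were fitted with a femoral arterial cannula under isoflurane. They were pretreated via tail vein with saline, cyclosporin A (50 mg/kg), or nonradioactive tracer compound (15 mg/kg; 10 mg/mL in saline with 35% ethanol). The 11C tracer was then given via penile vein, followed by 76 min microPET. Animals were then terminated; excised tissues were weighed and gamma-counted with decay correction. Values are SUVs (tissue MBq/g × body weight g / injected MBq).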

[3] = tested on: Pons; experiment: Biodistribution in Wistar rat pons at 40+/-4 MBq, iv after 80 mins; type: ADME, organism-based
[4] = tested on: Muscle tissue; experiment: Biodistribution in 50 mg/kg cyclosporin A pretreated Wistar rat muscle at 27+/-2 MBq, iv after 80 mins; type: ADME, organism-based; parameters: dose 50 mg/kg, route intravenous
[5] = tested on: Cerebellum; experiment: Biodistribution in Wistar rat cerebellum at 40+/-4 MBq, iv after 80 mins; type: ADME, organism-based
[6] = tested on: Lung; experiment: Biodistribution in 50 mg/kg cyclosporin A pretreated Wistar rat lung at 27+/-2 MBq, iv after 80 mins; type: ADME, organism-based; parameters: dose 50 mg/kg, route intravenous
[7] = tested on: Brain; experiment: Biodistribution in Wistar rat brain at 40+/-4 MBq, iv after 25 mins; type: ADME, organism-based
[8] = tested on: Ileum; experiment: Biodistribution in Wistar rat ileum at 40+/-4 MBq, iv after 80 mins; type: ADME, organism-based; method in brief: as §1
[9] = Biodistribution in Wistar rat cingulate cortex at 40+/-4 MBq, iv after 80 mins; type: ADME, organism-based; method in brief: as §1
[10] = Biodistribution in Wistar rat trachea at 40+/-4 MBq, iv after 80 mins; type: ADME, organism-based
[11] = Biodistribution in 50 mg/kg cyclosporin A pretreated Wistar rat fat at 27+/-2 MBq, iv after 80 mins; type: ADME, organism-based, Adipose tissue; parameters: dose 50 mg/kg, route intravenous
Method in brief: (§2)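 Male Wistar rats pretreated via tail vein with saline or cyclosporin A (50 mg/kg, commercial solution), then given the [11C] tracer via penile vein. After microPET scanning the anesthetized rats were killed. Tissues were excised and weighed, and blood was centrifuged into plasma and cells. γ counting with decay correction. Results as SUV (tissue MBq/g × body weight/injected dose).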

[12] = tested on: Colon; experiment: Biodistribution in Wistar rat colon at 40+/-4 MBq, iv after 80 mins; type: ADME, organism-based; method in brief: as §1
[13] = tested on: Rattus norvegicus; experiment: AUC in 50 mg/kg cyclosporin A pretreated Wistar rat at 27+/-2 MBq, iv; type: ADME, organism-based, Plasma; parameters: dose 50 mg/kg, route intravenous
Method in brief: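 Male Wistar rats with a femoral arterial cannula placed under isoflurane. Saline or cyclosporin A (50 mg/kg, commercial solution) given via tail vein, then the [11C] tracer via penile vein. Dynamic microPET over the brain for 76 min, with 14 arterial samples to 60 min. Plasma counted in a γ counter. AUC of whole-brain or plasma SUV over 0-60 min.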

[14] = tested on: Heart; experiment: Biodistribution in Wistar rat heart at 40+/-4 MBq, iv after 80 mins; type: ADME, organism-based; method in brief: as §1
[15] = tested on: Pons; experiment: Biodistribution in 50 mg/kg cyclosporin A pretreated Wistar rat pons at 27+/-2 MBq, iv after 80 mins; type: ADME, organism-based; parameters: dose 50 mg/kg, route intravenous
[16] = tested on: Spleen; experiment: Biodistribution in 50 mg/kg cyclosporin A pretreated Wistar rat spleen at 27+/-2 MBq, iv after 80 mins; type: ADME, organism-based; parameters: dose 50 mg/kg, route intravenous
[17] = Biodistribution in 50 mg/kg cyclosporin A pretreated Wistar rat entorhinal cortex at 27+/-2 MBq, iv after 80 mins; type: ADME, organism-based; parameters: dose 50 mg/kg, route intravenous; method in brief: as §2
[18] = tested on: Pancreas; experiment: Biodistribution in 50 mg/kg cyclosporin A pretreated Wistar rat pancreas at 27+/-2 MBq, iv after 80 mins; type: ADME, organism-based; parameters: dose 50 mg/kg, route intravenous
[19] = tested on: Pancreas; experiment: Biodistribution in Wistar rat pancreas at 40+/-4 MBq, iv after 80 mins; type: ADME, organism-based; method in brief: as §1
[20] = tested on: Cerebellum; experiment: Biodistribution in 50 mg/kg cyclosporin A pretreated Wistar rat cerebellum at 27+/-2 MBq, iv after 80 mins; type: ADME, organism-based; parameters: dose 50 mg/kg, route intravenous; method in brief: as §2
[21] = Biodistribution in Wistar rat frontal cortex at 40+/-4 MBq, iv after 80 mins; type: ADME, organism-based; method in brief: as §1
[22] = tested on: Kidney; experiment: Biodistribution in 50 mg/kg cyclosporin A pretreated Wistar rat kidney at 27+/-2 MBq, iv after 80 mins; type: ADME, organism-based; parameters: dose 50 mg/kg, route intravenous
[23] = Biodistribution in Wistar rat entorhinal cortex at 40+/-4 MBq, iv after 80 mins; type: ADME, organism-based; method in brief: as §1
[24] = tested on: Bone; experiment: Biodistribution in 50 mg/kg cyclosporin A pretreated Wistar rat bone at 27+/-2 MBq, iv after 80 mins; type: ADME, organism-based, Bone element; parameters: dose 50 mg/kg, route intravenous; method in brief: as §2
[25] = tested on: Hippocampus; experiment: Biodistribution in 50 mg/kg cyclosporin A pretreated Wistar rat hippocampus at 27+/-2 MBq, iv after 80 mins; type: ADME, organism-based; parameters: dose 50 mg/kg, route intravenous
[26] = Biodistribution in 50 mg/kg cyclosporin A pretreated Wistar rat amygdala at 27+/-2 MBq, iv after 80 mins; type: ADME, organism-based; parameters: dose 50 mg/kg, route intravenous; method in brief: as §2
[27] = Biodistribution in 50 mg/kg cyclosporin A pretreated Wistar rat parietal/temporal/occipital cortex at 27+/-2 MBq, iv after 80 mins; type: ADME, organism-based; parameters: dose 50 mg/kg, route intravenous
[28] = Biodistribution in 50 mg/kg cyclosporin A pretreated Wistar rat frontal cortex at 27+/-2 MBq, iv after 80 mins; type: ADME, organism-based; parameters: dose 50 mg/kg, route intravenous

- SUV [1]: 2.17
- SUV [2]: 0.3
- SUV [3]: 0.48
- SUV [4]: 0.26
- SUV [5]: 0.5
- SUV [6]: 0.98
- SUV [7]: 0.88
- SUV [8]: 1.27
- SUV [9]: 0.37
- SUV [10]: 0.78
- SUV [11]: 0.31
- SUV [12]: 1.37
- AUC [13]: 97%
- SUV [14]: 0.37
- SUV [15]: 1.28
- SUV [16]: 1.73
- SUV [17]: 1.23
- SUV [18]: 2.91
- SUV [19]: 3.16
- SUV [20]: 0.99
- SUV [21]: 0.36
- SUV [22]: 1.47
- SUV [23]: 0.35
- SUV [24]: 0.26
- SUV [25]: 0.86
- SUV [26]: 1.07
- SUV [27]: 1.04
- SUV [28]: 1.06
Compound: COc1cc2c(cc1OC)CN(CCCC1CCCc3c(O[11CH3])cccc31)CC2 (stereo not drawn)
